In ChEMBL document CHEMBL1148603, “Inhibition of Trypanosoma cruzi hexokinase by bisphosphonates” (J Med Chem, 2006) one finds CC50, IC50 and selectivity ratio data, which are given here for 39 compounds.

One series has as its system KB. Nature of the series: Cytotoxicity in human nasopharyngeal carcinoma KB cell line. The series is classed as functional. As to conditions: read-out: LD50 (the source's name). The gist of the method: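 Human nasopharyngeal carcinoma KB cells were exposed to bisphosphonates up to a highest tested level of 300 µg mL-1. […] The therapeutic index was KB LD50 divided by TcHK IC50.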

For a further series, the system named is Dictyostelium discoideum. Nature of the series: Cytotoxicity to Dictyostelium discoideum. The series is classed as functional, organism-based.
Another series deals with TcHK. Nature of the series: Therapeutic index TI=LD50(KB)/IC50(TcHK). As to conditions: human.
A further series deals with T1, Hexokinase (Trypanosoma cruzi, UniProt Q8ST54).
T1 sequence (Q8ST54 whole entry): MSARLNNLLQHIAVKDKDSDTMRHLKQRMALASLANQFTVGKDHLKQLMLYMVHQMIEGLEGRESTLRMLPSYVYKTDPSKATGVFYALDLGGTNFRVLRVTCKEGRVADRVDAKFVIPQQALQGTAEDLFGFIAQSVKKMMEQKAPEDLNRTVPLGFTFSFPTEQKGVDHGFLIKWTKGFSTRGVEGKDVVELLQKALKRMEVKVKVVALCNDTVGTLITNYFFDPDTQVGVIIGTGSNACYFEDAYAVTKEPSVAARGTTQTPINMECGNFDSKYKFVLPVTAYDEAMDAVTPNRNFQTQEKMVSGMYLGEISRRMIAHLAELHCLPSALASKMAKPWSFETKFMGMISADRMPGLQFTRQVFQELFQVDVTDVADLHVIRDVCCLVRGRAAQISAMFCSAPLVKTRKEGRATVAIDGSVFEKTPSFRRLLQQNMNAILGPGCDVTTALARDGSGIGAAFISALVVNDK
Put plainly: Inhibitory activity against Trypanosoma cruzi hexokinase. The gist of the method:
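Native glycosomal T. cruzi hexokinase, purified by a previously described procedure. Activity was followed as NADPH formation at 340 nm, coupled to D-glucose-6-phosphate dehydrogenase. Inhibition was reported as IC50.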

The test system of another series is Trypanosoma cruzi. Nature of the series: Growth inhibition of Trypanosoma cruzi intracellular amastigotes. The series is classed as functional, organism-based.
Where [1] appears, read: KB cells (cytotoxicity) versus TcHK enzyme.

Molecules are shown by their SMILES. Bounds are passed on as bounds.

With `CC1CCN(C(P(=O)(O)O)P(=O)(O)O)CC1`, the CC50 in the series with KB was found to be 446 µM. Moreover, the results for the 50% inhibitory concentration (IC50) with Dictyostelium discoideum and on Hexokinase were 2 µM and no less than 300 µM, respectively. Further, the selectivity ratio with TcHK (setting [1]) is no more than 1.5.
Regarding `O=P(O)(O)C(Nc1cccc(-c2ccc(F)c(F)c2)c1)P(=O)(O)O`, the CC50 with KB was no less than 791 µM. In addition, the figures for the IC50 with Dictyostelium discoideum and against Hexokinase were 77 µM and 2.75 µM, respectively. For the same compound, the selectivity ratio in the series on TcHK (setting [1]) is no less than 285.
On to `O=P(O)(O)C(O)(c1cccc(-c2ccccc2)c1)P(=O)(O)O`, for which, in the series on KB, the CC50 stood at 797 µM. The concentration for half-maximal inhibition (IC50) (in general, the midpoint of a concentration-inhibition curve) with Dictyostelium discoideum was 103 µM; at Hexokinase, 34.7 µM. The selectivity ratio with TcHK came out at 23.
In the case of `O=P(O)(O)C(O)(C[n+]1cccc(-c2ccccc2)c1)P(=O)(O)O`, in the series on KB, the CC50 turned out to be 12 µM. Besides, the IC50 was 3 µM in the series on Dictyostelium discoideum and no less than 300 µM against Hexokinase. Besides, in the series on TcHK (setting [1]), the selectivity ratio was no more than 0.04.
Consider `Cc1cccc(Cc2ccc[n+](CC(O)(P(=O)(O)O)P(=O)(O)O)c2)c1`, for which the CC50 in the series with KB was 728 µM. Besides, the 50% inhibitory concentration (IC50) with Dictyostelium discoideum is 889 µM; against Hexokinase, no less than 300 µM. In addition, in the series on TcHK (setting [1]), the selectivity ratio is no more than 2.4.
With `C[C@H](NC(P(=O)(O)O)P(=O)(O)O)c1cccc2ccccc12`, the IC50 in the series on Dictyostelium discoideum is 7 µM; against Hexokinase, no less than 300 µM.
As to `COCc1cccc(NC(P(=O)(O)O)P(=O)(O)O)c1`, the CC50 with KB was no less than 964 µM. Also, the IC50 in the series on Dictyostelium discoideum was found to be 253 µM; against Hexokinase it was 4.07 µM. In addition, the selectivity ratio in the series with TcHK is greater than 237.
The compound `O=P(O)(O)C(O)(CC12CC3CC(CC(C3)C1)C2)P(=O)(O)O` displayed an IC50 against Hexokinase of no less than 300 µM.
For `O=P(O)(O)C(O)(C[n+]1ccccc1)P(=O)(O)O`, the CC50 with KB was no less than 1060 µM. In addition, the IC50 was 3 µM in the series on Dictyostelium discoideum and no less than 300 µM against Hexokinase.
On to `CCOC(=O)C(Cc1cccc(-c2ccccc2)c1)P(=O)(O)O` (centres undefined), for which the IC50 on Hexokinase is no less than 300 µM.
`O=P(O)(O)C(Cc1cccc(-c2ccccc2)c1)S(=O)(=O)O` (centres undefined) registered an IC50 against Hexokinase of no less than 300 µM.
At Hexokinase, `O=c1ccc(-c2cccc(CC(O)(P(=O)(O)O)P(=O)(O)O)c2)c[nH]1` displayed an IC50 of no less than 300 µM.
Take `O=P(O)(O)C(O)(Cn1cnc2ccccc21)P(=O)(O)O`: the IC50 is 2 µM in the series on Dictyostelium discoideum and no less than 300 µM against Hexokinase.
For `COc1ccc(NC(P(=O)(O)O)P(=O)(O)O)cn1`, in the series on KB, the CC50 was 302 µM. Also, the IC50 with Dictyostelium discoideum is 52 µM; at Hexokinase, no less than 300 µM. The selectivity ratio in the series with TcHK (setting [1]) was no more than 1.
Take `O=P(O)(O)CNc1cccc(-c2ccccc2)c1`: on Hexokinase, the concentration for half-maximal inhibition (IC50) is no less than 300 µM.
On Hexokinase, `O=P(O)(O)C(CN[C@@H](CO)c1ccccc1)P(=O)(O)O` had a concentration for half-maximal inhibition (IC50) of no less than 300 µM.
As to `Cc1cc(-c2cccc(CC(O)(P(=O)(O)O)P(=O)(O)O)c2)c(F)cc1F`, on Hexokinase, the midpoint of inhibition, the IC50, lay at 2.29 µM.
Turning to `CCn1c2ccccc2c2cc(NC(P(=O)(O)O)P(=O)(O)O)ccc21`, the CC50 in the series with KB turned out to be 698 µM. For the same compound, the values for the concentration for half-maximal inhibition (IC50) in the series with Trypanosoma cruzi, with Dictyostelium discoideum and on Hexokinase were 2.2 µM, 2050 µM and 0.81 µM, respectively.
The compound `O=P(O)(O)C(Nc1cccc(-c2ccc(O)nc2)c1)P(=O)(O)O` displayed an IC50 against Hexokinase of no less than 300 µM.
Consider `C[N+](C)=c1ccn(CC(O)(P(=O)(O)O)P(=O)(O)O)cc1`, for which the concentration for half-maximal inhibition (IC50) with Dictyostelium discoideum was 30 µM; against Hexokinase it was no less than 300 µM.
In the case of `O=P(O)(O)C(Nc1ccc(F)c(-c2ccccc2)c1)P(=O)(O)O`, at Hexokinase, half-maximal inhibition (IC50) required 3.63 µM.
`CC(C)(C)c1cccc(NC(P(=O)(O)O)P(=O)(O)O)c1`: the results for the concentration for half-maximal inhibition (IC50) in the series on Dictyostelium discoideum and on Hexokinase were 75 µM and no less than 300 µM, respectively.
For `O=P(O)(O)C(Nc1cccc(Br)c1)P(=O)(O)O`, in the series on KB, the CC50 was no less than 771 µM. Further, the values for the IC50 with Dictyostelium discoideum and at Hexokinase were 112 µM and 0.95 µM, respectively. The selectivity ratio in the series with TcHK is no less than 812.
As for `O=P(O)(O)C(CNc1cccc(-c2ccccc2)c1)P(=O)(O)O`, in the series on KB, the CC50 is no less than 560 µM. For the same compound, the 50% inhibitory concentration (IC50) with Dictyostelium discoideum came out at 62 µM; on Hexokinase, 3.47 µM. In addition, in the series on TcHK (setting [1]), the selectivity ratio was no less than 162.
Turning to `CCCCCCCc1ccc(NC(P(=O)(O)O)P(=O)(O)O)cc1`, the CC50 with KB came out at 211 µM. The results for the IC50 in the series with Dictyostelium discoideum and on Hexokinase were 10 µM and 1.45 µM, respectively.
Consider `O=P(O)(O)C(O)(Cn1cnc(-c2ccccc2)c1)P(=O)(O)O`, for which the values for the half-maximal inhibitory concentration (IC50) in the series with Dictyostelium discoideum and against Hexokinase were 122 µM and 1.82 µM, respectively.
On to `O=P(O)(O)C(Nc1cccc(CO)c1)P(=O)(O)O`, for which the CC50 with KB is no less than 980 µM. For the same compound, the results for the concentration for half-maximal inhibition (IC50) in the series with Dictyostelium discoideum and against Hexokinase were 351 µM and 14.8 µM, respectively. For the same compound, in the series on TcHK, the selectivity ratio was no less than 67.
As for `O=P(O)(O)C(Nc1ncccc1OCc1ccccc1)P(=O)(O)O`, in the series with KB, the CC50 is no less than 765 µM. For the same compound, the IC50 in the series with Dictyostelium discoideum was 1 µM; at Hexokinase it was no less than 300 µM.
Turning to `CN(CCOc1ccccc1)CCC(O)(P(=O)(O)O)P(=O)(O)O`, the CC50 in the series with KB worked out at 311 µM. In addition, the results for the IC50 in the series with Dictyostelium discoideum and on Hexokinase were 2 µM and no less than 300 µM, respectively.
As for `CCCCCCCCCC(O)(P(=O)(O)O)P(=O)(O)O`, the CC50 in the series with KB was no less than 892 µM. This compound also showed an IC50 with Dictyostelium discoideum of 10 µM.
As for `Cc1cccnc1NC(P(=O)(O)O)P(=O)(O)O`, the CC50 in the series on KB was 840 µM. The 50% inhibitory concentration (IC50) was determined as 3 µM with Dictyostelium discoideum and 45.7 µM against Hexokinase.
For `O=P(O)(O)C(Nc1cccc(-c2ccccc2)c1)P(=O)(O)O`, the CC50 in the series on KB is 827 µM. In addition, the values for the IC50 in the series with Trypanosoma cruzi, with Dictyostelium discoideum and against Hexokinase were 47 µM, 211 µM and 1.95 µM, respectively.
`O=P(O)(O)C(O)(Cc1ccncc1)P(=O)(O)O`: the CC50 in the series on KB worked out at 1040 µM. At Hexokinase, it took 12.6 µM to reach half-maximal inhibition (IC50).
On Hexokinase, `O=P(O)(O)C(Nc1ccc(Cl)cc1Cl)P(=O)(O)O` [2,4-DICHLOROPHENYLAMINOMETHYLENEBISPHOSPHONIC ACID] registered a half-inhibitory concentration (IC50) of no less than 300 µM.
On to `O=[N+]([O-])c1cccc(NC(P(=O)(O)O)P(=O)(O)O)c1` [(3-NITROPHENYLAMINO)METHYLENEDIPHOSPHONIC ACID], for which the CC50 with KB was no less than 635 µM. Moreover, the IC50 was 78 µM in the series on Dictyostelium discoideum and 2.4 µM at Hexokinase. In addition, the selectivity ratio in the series with TcHK (setting [1]) was no less than 266.
Consider `CCCCN(CC)C(P(=O)(O)O)P(=O)(O)O` [(BUTYL(ETHYL)AMINO)METHYLENEDIPHOSPHONIC ACID], for which, in the series on KB, the CC50 is no less than 1060 µM. For the same compound, the half-inhibitory concentration (IC50) was 4 µM with Dictyostelium discoideum and no less than 300 µM at Hexokinase.
In the case of `O=P(O)(O)C(NC1CC1)P(=O)(O)O` [(CYCLOPROPYLAMINO)METHYLENEDIPHOSPHONIC ACID], in the series with KB, the CC50 turned out to be 242 µM. For the same compound, the results for the half-maximal inhibitory concentration (IC50) in the series with Dictyostelium discoideum and against Hexokinase were 30 µM and no less than 300 µM, respectively. Besides, the selectivity ratio in the series with TcHK (setting [1]) is no more than 0.8.
For the compound `CCCNC(P(=O)(O)O)P(=O)(O)O` [(PROPYLAMINO)METHYLENEDIPHOSPHONIC ACID], the CC50 in the series on KB turned out to be 457 µM. Besides, the 50% inhibitory concentration (IC50) with Dictyostelium discoideum was 4 µM; at Hexokinase, no less than 300 µM. Besides, in the series with TcHK (setting [1]), the selectivity ratio was no more than 1.5.
For `O=P(O)(O)C(O)(Cc1cccnc1)P(=O)(O)O` [RISEDRONIC ACID], the CC50 in the series with KB came to 822 µM. The same compound returned an IC50 against Hexokinase of no less than 300 µM.
